Data on 4 molecules can be found in ChEMBL document CHEMBL2375320, “Synthesis and antimicrobial activity of polyhalo isophthalonitrile derivatives” (2013).

As a reminder, the MIC is the lowest concentration that inhibits growth of the organism.

≈ marks a conversion by molar mass, not a printed value. Calls of active or inactive are those of the source. The rule behind the calls is not given here. Bounds are passed on as bounds.

What all share (assay type): functional
Experiment [1] deals with Bacillus cereus. In words: Antibacterial activity against Bacillus cereus ATCC 14579 assessed as growth inhibition after 24 hrs by microbroth dilution method. Conditions: ATCC 14579, 24 h. The method, boiled down:
(§1)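 Tube dilution: each compound or positive control (norfloxacin, fluconazole) prepared in DMSO at 11 concentrations from 0.98 to 1000 µg/mL. Inoculum and sterile water added to tubes each holding 1 mL of compound solution. Tubes incubated 24 h and inspected for turbidity. MIC is the lowest concentration with no visible growth. Run in triplicate.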
A general note: In broth dilution the organism is exposed to a series of concentrations in liquid medium.

For another experiment, the system named is Pseudomonas aeruginosa. Description: Antibacterial activity against Pseudomonas aeruginosa ATCC 15442 assessed as growth inhibition at 1000 ug/mL after 24 hrs by disk diffusion method. Conditions: for zone of inhibition at 1000 µg/mL: ATCC 15442, 24 h, read-out: IZ. A general note: In agar diffusion tests the substance spreads into inoculated agar from a disc or well.

The subject of another experiment is Escherichia coli. In words: Antibacterial activity against Escherichia coli ATCC 8099 assessed as growth inhibition at 1000 ug/mL after 24 hrs by disk diffusion method.
In experiment [2] the test system is Candida albicans. In words: Antifungal activity against Candida albicans ATCC 10231 assessed as growth inhibition at 1000 ug/mL after 72 hrs by disk diffusion method. Conditions: for zone of inhibition at 1000 µg/mL: ATCC 10231, 72 h, read-out: IZ. The method, boiled down:
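Candida grown and kept on Sabouraud glucose agar plates. Compounds screened at a fixed 1000 µg/mL, with fluconazole as positive control. Plates incubated at 26 °C for 72 h, then zones of inhibition measured in mm.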

In experiment [3] the test system is Candida albicans. Description: Antifungal activity against Candida albicans ATCC 10231 assessed as growth inhibition after 24 hrs by microbroth dilution method. Conditions: ATCC 10231, 24 h. The method, boiled down: as §1
For experiment [4], the system named is Staphylococcus aureus. In words: Antibacterial activity against Staphylococcus aureus ATCC 6538 assessed as growth inhibition at 1000 ug/mL after 24 hrs by disk diffusion method. Conditions: ATCC 6538, 24 h, read-out: IZ.
The test system of experiment [5] is Staphylococcus aureus. In words: Antibacterial activity against Staphylococcus aureus ATCC 6538 assessed as growth inhibition after 24 hrs by microbroth dilution method. Conditions: ATCC 6538, 24 h. The method, boiled down:
as §1

The subject of experiment [6] is Bacillus cereus. In words: Antibacterial activity against Bacillus cereus ATCC 14579 assessed as growth inhibition at 1000 ug/mL after 24 hrs by disk diffusion method. Conditions: ATCC 14579, 24 h, read-out: IZ.

Consider `N#Cc1c(N)c(F)c(F)c(C#N)c1F`, for which the minimum inhibitory concentration (MIC) was determined as 104 µg/mL (≈ 529 µM) with Bacillus cereus [1], 62.5 µg/mL (≈ 317 µM) in the experiment on Candida albicans [3] and 125 µg/mL (≈ 634 µM) with Staphylococcus aureus [5]. Also, the zone of inhibition at 1000 µg/mL amounted to 7.8 mm in the experiment with Pseudomonas aeruginosa, 7.5 mm in the experiment on Candida albicans [2], 11.8 mm in the experiment with Staphylococcus aureus [4] and 8 mm in the experiment on Bacillus cereus [6]. Also, the “inhibition zone (IZ)” value in the experiment on Escherichia coli was “inactive”.
In the case of `N#Cc1c(F)c(Cl)c(Nc2ccccc2)c(C#N)c1F`, the results for the MIC in the experiment with Bacillus cereus [1], in the experiment on Candida albicans [3] and with Staphylococcus aureus [5] were 125 µg/mL (≈ 432 µM), 0.5 µg/mL (≈ 1.73 µM) and 3.9 µg/mL (≈ 13.5 µM), respectively. Further, the zone of inhibition at 1000 µg/mL stood at 7.5 mm in the experiment with Pseudomonas aeruginosa, 13.6 mm in the experiment with Candida albicans [2], 13 mm with Staphylococcus aureus [4] and 14.6 mm in the experiment with Bacillus cereus [6]. Moreover, the “inhibition zone (IZ)” value in the experiment with Escherichia coli was “inactive”.
In the case of `CCCSc1c(Cl)c(SCCC)c(C#N)c(F)c1C#N`, the MIC in the experiment with Bacillus cereus [1] was more than 1000 µg/mL; in the experiment on Candida albicans [3] it was more than 500 µg/mL; in the experiment with Staphylococcus aureus [5] it was 11.7 µg/mL (≈ 35.6 µM). Further, the “inhibition zone (IZ)” value in the experiment with Pseudomonas aeruginosa, in the experiment on Escherichia coli and with Candida albicans [2] was “inactive” throughout. Further, the zone of inhibition at 1000 µg/mL was determined as 8.8 mm in the experiment on Staphylococcus aureus [4] and 7.5 mm in the experiment on Bacillus cereus [6].
As to `N#Cc1c(Cl)c(Cl)c(Sc2ccccc2)c(C#N)c1Cl`, the minimum inhibitory concentration (MIC) in the experiment with Bacillus cereus [1] is more than 1000 µg/mL; with Candida albicans [3], more than 500 µg/mL; in the experiment on Staphylococcus aureus [5] it was 250 µg/mL (≈ 736 µM). Further, the “inhibition zone (IZ)” value in the experiment with Pseudomonas aeruginosa and in the experiment on Escherichia coli was “inactive” each time. The zone of inhibition at 1000 µg/mL with Candida albicans [2] is 6.8 mm; with Staphylococcus aureus [4], 7.3 mm; in the experiment with Bacillus cereus [6] it was 7 mm.
